Reference: ChEMBL document CHEMBL1133762, “Aureobasidins: structure-activity relationships for the inhibition of the human MDR1 P-glycoprotein ABC-transporter” (J Med Chem, 2000)
In brackets after ≈: the same amount, converted by molar mass. Square brackets hold non-standard residues; d marks the D form. Peptide text beside a SMILES is read from it. Hmp(2R,3S) = CC[C@H](C)[C@@H](O)C(=O)O; NMeVal(β-OH) = CN[C@H](C(=O)O)C(C)(C)O; NMeF = CN[C@@H](Cc1ccccc1)C(=O)O; NMeV = CN[C@H](C(=O)O)C(C)C

Experiments:
[1] = target: T1, ATP-dependent translocase ABCB1 (Homo sapiens, UniProt P08183); assay: Direct comparison of the antifungal activities with the relative Pgp-inhibitory potencies, calculated by comparing ug/mL IC50(or IC20).; type: functional
T1 sequence (P08183 whole entry): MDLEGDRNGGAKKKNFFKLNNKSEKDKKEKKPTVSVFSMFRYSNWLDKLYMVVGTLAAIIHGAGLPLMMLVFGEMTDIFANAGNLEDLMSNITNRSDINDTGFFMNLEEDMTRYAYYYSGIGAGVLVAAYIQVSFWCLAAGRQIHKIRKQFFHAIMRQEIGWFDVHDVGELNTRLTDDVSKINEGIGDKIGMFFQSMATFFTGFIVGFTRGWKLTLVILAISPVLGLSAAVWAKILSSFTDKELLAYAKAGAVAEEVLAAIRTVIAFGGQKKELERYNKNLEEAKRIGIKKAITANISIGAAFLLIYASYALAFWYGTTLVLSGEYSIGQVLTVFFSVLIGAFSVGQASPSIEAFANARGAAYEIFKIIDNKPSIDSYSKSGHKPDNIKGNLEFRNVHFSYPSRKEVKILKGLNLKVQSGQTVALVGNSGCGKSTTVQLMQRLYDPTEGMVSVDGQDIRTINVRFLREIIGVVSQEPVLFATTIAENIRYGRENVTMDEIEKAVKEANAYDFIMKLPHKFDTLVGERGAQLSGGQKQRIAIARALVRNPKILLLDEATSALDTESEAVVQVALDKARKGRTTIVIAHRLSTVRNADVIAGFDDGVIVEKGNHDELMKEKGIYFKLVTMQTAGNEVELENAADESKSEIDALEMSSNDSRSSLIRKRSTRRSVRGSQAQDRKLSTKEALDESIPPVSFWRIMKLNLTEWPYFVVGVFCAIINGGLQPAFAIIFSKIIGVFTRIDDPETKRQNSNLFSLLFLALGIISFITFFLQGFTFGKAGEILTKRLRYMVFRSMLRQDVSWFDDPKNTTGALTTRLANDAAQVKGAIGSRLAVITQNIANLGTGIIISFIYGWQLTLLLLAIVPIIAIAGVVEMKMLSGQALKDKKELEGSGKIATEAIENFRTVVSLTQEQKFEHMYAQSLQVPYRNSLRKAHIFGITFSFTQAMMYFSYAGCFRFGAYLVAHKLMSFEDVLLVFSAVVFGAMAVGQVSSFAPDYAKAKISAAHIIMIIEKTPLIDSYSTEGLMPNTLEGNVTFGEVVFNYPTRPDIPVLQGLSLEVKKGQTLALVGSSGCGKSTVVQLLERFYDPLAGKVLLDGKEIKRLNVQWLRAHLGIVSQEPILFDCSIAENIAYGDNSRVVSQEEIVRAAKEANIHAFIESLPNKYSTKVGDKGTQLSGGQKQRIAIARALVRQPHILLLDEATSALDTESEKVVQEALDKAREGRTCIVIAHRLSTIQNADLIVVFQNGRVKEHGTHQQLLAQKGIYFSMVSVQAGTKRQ

[2] = tested on: Saccharomyces cerevisiae; assay: Relative antifungal activity (against Saccharomyces cerevisiae) compared to AbA
[3] = target: P-glycoprotein (ABCB1, MDR1) (Homo sapiens, UniProt P08183); assay: (§1) Human MDR1 Pgp inhibitory activity by using standard calcein-AM efflux method with the human leukemia CEM cells.; type: cell-based, CCRF-CEM; conditions: probe calcein-AM
P-glycoprotein (ABCB1, MDR1), sequence (P08183 whole entry): as above

[4] = target: T1, ATP-dependent translocase ABCB1; assay: as §1; type: cell-based, CCRF-CEM
[5] = tested on: Saccharomyces cerevisiae; assay: Minimum growth-inhibitory concentration against Saccharomyces cerevisiae ATCC 9763 by agar dilution method by the suspension of a fungi containing ~5 x 10e (7) cells/mL.; type: functional
Procedure, shortened: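 Agar dilution on Sabouraud–dextrose agar plates with graded compound concentrations. A loopful of yeast suspension (about 5 × 10⁷ cells/mL) was streaked on the surface. Plates were incubated at 30 °C for 3 days. MIC is the lowest concentration with no detectable growth.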

SMILES	Pgp AbA/analogue ratio [1]	antifungal AbA/analogue ratio [2]	IC20 [3]	IC50 [4]	MIC [5]	IC50 ([3]; human, human leukemia CEM cells)
CC[C@@H](C)[C@@H]1NC(=O)[C@@H]2CCCN2C(=O)[C@H](Cc2ccccc2)N(C)C(=O)[C@H](Cc2ccccc2)NC(=O)[C@H](C(C)C)N(C)C(=O)[C@@H](C(C)C)OC(=O)[C@H](C(C)(C)O)N(C)C(=O)[C@H](CC(C)C)NC(=O)[C@H](C(C)C)N(C)C1=O	2.1	1	340 nM	1100 nM	–	–
CC[C@H](C)[C@@H]1NC(=O)[C@@H]2CCCN2C(=O)[C@@H](C)N(C)C(=O)[C@H](CO)NC(=O)[C@H](C(C)C)N(C)C(=O)[C@@H]([C@@H](C)CC)OC(=O)[C@H](C(C)(C)O)N(C)C(=O)[C@H](CC(C)C)NC(=O)[C@H](C(C)C)N(C)C1=O	< 0.1	< 0.016	> 31000 nM	> 31000 nM	> 25 µg/mL	–
CC[C@H](C)[C@@H]1NC(=O)[C@@H]2CCCN2C(=O)[C@H](Cc2ccccc2)N(C)C(=O)[C@H](Cc2ccccc2)NC(=O)[C@H](C(C)C)N(C)C(=O)[C@@H]([C@@H](C)CC)OC(=O)C(C(C)(C)O)N(C)C(=O)[C@H](CC(C)C)NC(=O)[C@H](C(C)C)N(C)C1=O (some centres not stated)	–	–	100 nM	360 nM	–	–
CC[C@H](C)[C@@H]1NC(=O)[C@H]2CCCN2C(=O)[C@H](Cc2ccccc2)N(C)C(=O)[C@H](Cc2ccccc2)NC(=O)[C@H](C(C)C)N(C)C(=O)[C@@H]([C@@H](C)CC)OC(=O)[C@H](C(C)(C)O)N(C)C(=O)[C@H](CC(C)C)NC(=O)[C@H](C(C)C)N(C)C1=O	–	–	1360 nM	> 2700 nM	1.6 µg/mL (≈ 1.45 µM)	–
CC[C@H](C)[C@H]1OC(=O)[C@H](C(C)(C)O)N(C)C(=O)[C@H](CC(C)C)NC(=O)[C@H](C(C)C)N(C)C(=O)[C@H](C(C)C)NC(=O)[C@@H]2CCCN2C(=O)[C@H](Cc2ccccc2)N(C)C(=O)[C@H](Cc2ccccc2)NC(=O)[C@H](C(C)C)N(C)C1=O (cyclo(F[NMeF]PV[NMeV]L[NMeVal(β-OH)][Hmp(2R,3S)][NMeV]))	1.8	–	410 nM	1290 nM	0.4 µg/mL (≈ 0.368 µM)	–
CC[C@H](C)[C@@H]1NC(=O)[C@@H]2CCCN2C(=O)[C@@H](Cc2ccccc2)N(C)C(=O)[C@H](Cc2ccccc2)NC(=O)[C@H](C(C)C)N(C)C(=O)[C@@H]([C@@H](C)CC)OC(=O)[C@H](C(C)(C)O)N(C)C(=O)[C@H](CC(C)C)NC(=O)[C@H](C(C)C)N(C)C1=O	–	–	910 nM	2730 nM	0.2 µg/mL (≈ 0.182 µM)	–
CC[C@H](C)[C@@H]1NC(=O)[C@@H]2CCCN2C(=O)[C@H](Cc2ccccc2)N(C)C(=O)[C@H](Cc2ccccc2)NC(=O)[C@H](C(C)C)N(C)C(=O)[C@@H]([C@@H](C)CC)OC(=O)[C@H](C(C)(C)O)N(C)C(=O)[C@H](CC(C)C)NC(=O)[C@@H](C(C)C)N(C)C1=O	–	–	1800 nM	> 2730 nM	> 25 µg/mL	–
CC[C@@H](C)[C@@H]1NC(=O)[C@@H]2CCCN2C(=O)[C@H](Cc2ccccc2)N(C)C(=O)[C@H](Cc2ccccc2)NC(=O)[C@H](C(C)C)N(C)C(=O)[C@@H]([C@@H](C)CC)OC(=O)[C@H]([C@H](C)CO)N(C)C(=O)[C@H](CC(C)C)NC(=O)[C@H](C(C)C)N(C)C1=O	2.1	0.06	360 nM	–	–	1090 nM
CC[C@H](C)[C@@H]1NC(=O)[C@@H]2CCCN2C(=O)[C@@H](C)N(C)C(=O)[C@H](Cc2ccc(O)cc2)NC(=O)[C@H](C(C)C)N(C)C(=O)[C@@H]([C@@H](C)CC)OC(=O)[C@H](C(C)(C)O)N(C)C(=O)[C@H](CC(C)C)NC(=O)[C@H](C(C)C)N(C)C1=O	0.4	–	2120 nM	5770 nM	25 µg/mL (≈ 24 µM)	–
